Assay results: ChEMBL document CHEMBL2384950, “2-(3-Fluoro-4-methylsulfonylaminophenyl)propanamides as potent TRPV1 antagonists: structure activity relationships of the 2-oxy pyridine C-region” (Eur J Med Chem, 2013)

What was measured:
[1] = target: T1, Transient receptor potential cation channel subfamily V member 1 (Homo sapiens, UniProt Q8NER1); assay: Antagonist activity at human TRPV1 expressed in CHOK1 cells assessed as inhibition of capsaicin-induced activity by FLIPR assay; type: cell-based, CHO-K1
T1 sequence (Q8NER1 whole entry): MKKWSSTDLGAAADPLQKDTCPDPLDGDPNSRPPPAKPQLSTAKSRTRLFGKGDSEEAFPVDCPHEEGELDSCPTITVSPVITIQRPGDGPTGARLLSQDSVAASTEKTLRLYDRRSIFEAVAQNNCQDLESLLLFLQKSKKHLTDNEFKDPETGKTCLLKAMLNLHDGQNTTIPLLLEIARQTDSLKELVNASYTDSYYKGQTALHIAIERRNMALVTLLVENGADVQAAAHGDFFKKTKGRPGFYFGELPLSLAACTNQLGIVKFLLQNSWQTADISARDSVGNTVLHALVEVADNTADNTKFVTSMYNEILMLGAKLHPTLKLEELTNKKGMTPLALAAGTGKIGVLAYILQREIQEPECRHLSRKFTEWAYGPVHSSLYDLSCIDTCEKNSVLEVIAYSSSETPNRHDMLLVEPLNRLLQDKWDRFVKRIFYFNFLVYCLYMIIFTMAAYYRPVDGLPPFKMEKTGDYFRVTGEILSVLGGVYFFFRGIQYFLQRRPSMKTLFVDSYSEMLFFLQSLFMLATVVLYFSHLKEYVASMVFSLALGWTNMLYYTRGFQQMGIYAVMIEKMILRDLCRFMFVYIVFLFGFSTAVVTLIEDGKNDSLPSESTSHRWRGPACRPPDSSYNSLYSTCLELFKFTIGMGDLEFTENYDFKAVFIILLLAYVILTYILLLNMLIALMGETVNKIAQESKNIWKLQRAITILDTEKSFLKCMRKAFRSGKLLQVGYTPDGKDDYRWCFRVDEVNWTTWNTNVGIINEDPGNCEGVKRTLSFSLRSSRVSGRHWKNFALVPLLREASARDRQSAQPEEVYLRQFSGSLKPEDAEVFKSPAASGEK

[2] = target: T1, Transient receptor potential cation channel subfamily V member 1; assay: Antagonist activity at human TRPV1 expressed in CHOK1 cells assessed as inhibition of pH 6 to 6.3-induced activity by FLIPR assay; type: cell-based, CHO-K1
[3] = target: T1, Transient receptor potential cation channel subfamily V member 1; assay: Antagonist activity at human TRPV1 expressed in CHOK1 cells assessed as inhibition of N-arachidonoyldopamine-induced activity after 5 mins by FLIPR assay; type: cell-based, CHO-K1
[4] = target: T1, Transient receptor potential cation channel subfamily V member 1; assay: Antagonist activity at human TRPV1 expressed in CHOK1 cells assessed as inhibition of heat 45 degC-induced activity after 5 mins by FLIPR assay; type: cell-based, CHO-K1
Mus musculus [5] = assay: Analgesic activity in NMRI mouse assessed as inhibition of formalin-induced nociceptive response at 0.1 mg/kg, po mesaured for 21 to 24 mins relative to control; type: functional
Outline: (§1)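 Oral dosing in mice, randomized dose and vehicle groups, 10 animals per group, vehicle control each study. 20 μl 1% formalin in 0.9% NaCl injected subcutaneously into dorsal right hind paw. Time spent licking and biting the injected paw counted 21–24 min post-formalin. Reported as % inhibition (mean ± SEM) versus vehicle; Kruskal–Wallis test.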

Mus musculus [6] = assay: Analgesic activity in NMRI mouse assessed as inhibition of formalin-induced nociceptive response at 0.3 mg/kg, po mesaured for 21 to 24 mins relative to control; type: functional; outline: as §1

| Ki [1] [nM] | IC50 [2] [nM] | SMILES | other results |
| --- | --- | --- | --- |
| 2.6 | 114 | CC(C(=O)NCc1ccc(C(F)(F)F)nc1OCc1cc(Cl)cc(Cl)c1)c1ccc(NS(C)(=O)=O)c(F)c1 (stereo not given) |  |
|  | > 10000 | CCC(CC)Oc1nc(C(F)(F)F)ccc1CNC(=O)C(C)c1ccc(NS(C)(=O)=O)c(F)c1 (stereo not given) |  |
| 4.9 | 95 | CC(C(=O)NCc1ccc(C(F)(F)F)nc1OCc1cccc(Cl)c1)c1ccc(NS(C)(=O)=O)c(F)c1 (stereo not given) |  |
| 0.5 | 27.6 | CC(C(=O)NCc1ccc(C(F)(F)F)nc1OCCc1ccccc1)c1ccc(NS(C)(=O)=O)c(F)c1 (stereo not given) |  |
|  | 174 | CC1CC(C)CC(Oc2nc(C(F)(F)F)ccc2CNC(=O)C(C)c2ccc(NS(C)(=O)=O)c(F)c2)C1 (stereo not given) |  |
| 0.5 |  | CCCCC(CCC)Oc1nc(C(F)(F)F)ccc1CNC(=O)C(C)c1ccc(NS(C)(=O)=O)c(F)c1 (stereo not given) |  |
| 2.6 | 653 | COc1ccc(COc2nc(C(F)(F)F)ccc2CNC(=O)C(C)c2ccc(NS(C)(=O)=O)c(F)c2)cc1 (stereo not given) |  |
| 50 |  | CCOCCOc1nc(C(F)(F)F)ccc1CNC(=O)C(C)c1ccc(NS(C)(=O)=O)c(F)c1 (stereo not given) |  |
|  | > 10000 | CC(C(=O)NCc1ccc(C(F)(F)F)nc1OC1CCNCC1)c1ccc(NS(C)(=O)=O)c(F)c1 (stereo not given) |  |

Second part, the molecule before the results:

| SMILES | Ki [1] [nM] | IC50 [2] [nM] | other results |
| --- | --- | --- | --- |
| CC(C(=O)NCc1ccc(C(F)(F)F)nc1OCc1cc(F)cc(F)c1)c1ccc(NS(C)(=O)=O)c(F)c1 (stereo not given) | 1 | 93 |  |
| COCCOc1nc(C(F)(F)F)ccc1CNC(=O)C(C)c1ccc(NS(C)(=O)=O)c(F)c1 (stereo not given) | 49 |  |  |
| CC1CCN(c2nc(C(F)(F)F)ccc2CNC(=O)C(C)c2ccc(NS(C)(=O)=O)c(F)c2)CC1 (stereo not given) |  |  | Ki [3]: 0.23 nM; IC50 [4]: 4.5 nM |
| CC(C(=O)NCc1ccc(C(C)(C)C)cc1)c1ccc(NS(C)(=O)=O)c(F)c1 (stereo not given) | 44.5 | 1990 |  |
| CC(C(=O)NCc1ccc(C(F)(F)F)nc1OCC1CCNCC1)c1ccc(NS(C)(=O)=O)c(F)c1 (stereo not given) |  | > 10000 |  |
| CC(C(=O)NCc1ccc(C(F)(F)F)nc1OCc1ccccc1)c1ccc(NS(C)(=O)=O)c(F)c1 (stereo not given) |  |  | Ki [3]: 0.001 nM; inhibition in vivo at 0.1 mg/kg (Mus musculus [5]): 41.8%; IC50 [4]: 52.3 nM; inhibition in vivo at 0.3 mg/kg (Mus musculus [6]): 54.1% |
| CC(C)COc1nc(C(F)(F)F)ccc1CNC(=O)C(C)c1ccc(NS(C)(=O)=O)c(F)c1 (stereo not given) |  |  | Ki [3]: 0.29 nM; inhibition in vivo at 0.1 mg/kg (Mus musculus [5]): 63.4%; IC50 [4]: 67.5 nM; inhibition in vivo at 0.3 mg/kg (Mus musculus [6]): 60.8% |
| CC(C(=O)NCc1ccc(C(F)(F)F)nc1OCc1cccc(F)c1)c1ccc(NS(C)(=O)=O)c(F)c1 (stereo not given) | 0.8 | 69 |  |
| CC(C(=O)NCc1ccc(C(F)(F)F)nc1OC[C@@H]1C[C@H]1C)c1ccc(NS(C)(=O)=O)c(F)c1 (stereo not given in full) | 0.3 | 5.1 |  |
| CC(C(=O)NCc1ccc(C(F)(F)F)nc1OCCC1CCCCN1C(=O)OC(C)(C)C)c1ccc(NS(C)(=O)=O)c(F)c1 (stereo not given) | 0.3 | 16.6 |  |
